Reference: ChEMBL document CHEMBL1130383, “Anesthetic activity of novel water-soluble 2 beta-morpholinyl steroids and their modulatory effects at GABAA receptors” (J Med Chem, 1997)

Experiments:
[1] = target: GABA-A receptor; anion channel (Bos taurus) (UniProt P10063+P08220+P20237+P08219+P10064+P22300); test: Concentration required to potentiate GABA-evoked currents in voltage-clamped bovine chromaffin cells by 300%; type: functional
In short: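 Adult bovine chromaffin cells, primary culture, recorded 4 h to 2 days after plating. Whole-cell patch clamp, continuous superfusion with 140 mM NaCl, 2.8 mM KCl, 2 mM MgCl2, 1 mM CaCl2, 10 mM HEPES (pH 7.2). CsCl-based pipette solution, room temperature (18–22 °C). Currents filtered at 500 Hz. Steroid concentration enhancing the GABA-evoked response by 300% of control was interpolated; mean ± SEM of N cells.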

[2] = Therapeutic index by the ratio between LD50 to HD50
Mus musculus [3] = test: Hypnotic dose was determined by observing loss of righting reflex for a minimum period of 30 sec in 50% of treated mice after i.v. administration.; type: functional
In short: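 Male CFLP mice (25–35 g), tested in the light period. Groups of eight received an i.v. lateral tail vein injection over 10 s (10 mL kg-1) on a μmol/kg dose series, e.g. 2–16, with extra doses added. Vehicle was saline for amine salts; standards were in HPCD/saline, emulsion or saline. HD50 with 95% confidence limits was obtained by probit analysis of the fraction showing LRR ≥30 s.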

[4] = target: GABA-A receptor; anion channel; test: The concentration required to inhibit 50% of binding of [35S]TBPS to Gamma-aminobutyric acid A receptor to rat whole brain membranes.; type: cell membranes
Mus musculus [5] = test: Hypnotic dose by observing loss of righting reflex for a minimum period of 30 sec in 50% of treated mice after iv administration; caused convulsions and not tested further; type: functional, organism-based
Mus musculus [6] = species on record: Mus musculus; test: Effect on interval between loss of righting reflex and return to righting reflex (sleep duration) was measured at a dose twice that of hypnotic dose; caused convulsions and was not tested for the sleeping duration; type: functional, organism-based

Compound	POT [1] [nM]	selectivity ratio [2]	HD50 (Mus musculus [3]) [µM/kg]	IC50 [4] [nM]	HD50 (Mus musculus [5])	SD (Mus musculus [6])
C[C@]12C[C@H](N3CCOCC3)[C@@H](O)C[C@@H]1CC[C@@H]1[C@@H]2CC[C@]2(C)[C@@H](C(=O)CCl)CC[C@@H]12	150	6.1	8.5	171	–	–
CC(=O)SCC(=O)[C@H]1CC[C@H]2[C@@H]3CC[C@H]4C[C@H](O)[C@@H](N5CCOC(C)(C)C5)C[C@]4(C)[C@H]3CC[C@]12C	–	–	–	32	Convulsant	Convulsant
CC(=O)[C@H]1CC[C@H]2[C@@H]3CC[C@H]4C[C@H](O)[C@@H](N5CCOCC5)C[C@]4(C)[C@H]3C(=O)C[C@]12C	–	4.6	34.6	2560	–	–
CC[C@@H]1CN([C@H]2C[C@@]3(C)[C@@H](CC[C@H]4[C@@H]5CC[C@H](C(C)=O)[C@@]5(C)CC(=O)[C@@H]43)C[C@@H]2O)CCO1	910	5.8	8.7	317	–	–
C[C@]12C[C@H](N3CCOCC3)[C@@H](O)C[C@@H]1CC[C@H]1[C@@H]3CC[C@H](C(=O)CCl)[C@@]3(C)CC(=O)[C@@H]12	1500	–	–	9040	Convulsant	Convulsant
CC(C)c1cccc(C(C)C)c1O [PROPOFOL]	2000	3.5	68	–	–	–
CC(=O)[C@H]1CC[C@H]2[C@@H]3CC[C@H]4C[C@H](O)[C@@H](N5CCO[C@H](C)C5)C[C@]4(C)[C@H]3CC[C@]12C	250	–	15	369	–	–
CCCC(C)C1(CC)C(=O)NC(=S)NC1=O (stereo not drawn) [THIOPENTAL]	30000	3.7	83	29500	–	–
CC1(C)CN([C@H]2C[C@@]3(C)[C@@H](CC[C@H]4[C@@H]5CC[C@H](C(=O)CCl)[C@@]5(C)CC(=O)[C@@H]43)C[C@@H]2O)CCO1	450	–	13.4	206	–	–
CC(=O)[C@H]1CC[C@H]2[C@@H]3CC[C@H]4C[C@H](O)[C@@H](N5CCO[C@H](C(C)C)C5)C[C@]4(C)[C@H]3C(=O)C[C@]12C	–	9.9	3.4	90	–	–
CC(=O)[C@H]1CC[C@H]2[C@@H]3CC[C@H]4C[C@H](O)[C@@H](N5CCSC(C)(C)C5)C[C@]4(C)[C@H]3C(=O)C[C@]12C	–	16.3	13.7	209	–	–
CC1(C)CN([C@H]2C[C@@]3(C)[C@@H](CC[C@H]4[C@@H]5CC[C@H](C(=O)CO)[C@@]5(C)CC(=O)[C@@H]43)C[C@@H]2O)CCO1	4400	–	42.3	5590	–	–
CC(=O)[C@H]1CC[C@H]2[C@@H]3CC[C@H]4C[C@H](O)[C@@H](N5C[C@@H](C)O[C@@H](C)C5)C[C@]4(C)[C@H]3C(=O)C[C@]12C	–	5.8	14.4	3200	–	–
